# Experimental data: ChEMBL document CHEMBL1240420, “Synthesis and biological evaluation of cinnamido linked pyrrolo[2,1-c][1,4]benzodiazepines as antimitotic agents” (Eur J Med Chem, 2010)
# Legend:
# Assay type in all cases: functional
# CCRF-CEM = test: Cytotoxicity against human CCRF-CEM cells after 48 hrs by SRB assay
# HL-60(TB) = test: Cytotoxicity against human HL-60(TB) cells after 48 hrs by SRB assay; details: HL-60, 48 h
# K562 = test: Cytotoxicity against human K562 cells after 48 hrs by SRB assay; details: K562, 48 h
# MOLT-4 = test: Cytotoxicity against human MOLT4 cells after 48 hrs by SRB assay; details: MOLT-4, 48 h
# SR = test: Cytotoxicity against human SR cells after 48 hrs by SRB assay
# A549 = test: Cytotoxicity against human A549 cells after 48 hrs by SRB assay; details: A549, 48 h
# Method in brief: (§1)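 Cells were grown in RPMI 1640 with 10% FBS and 2 mM L-glutamine, plated 24 h before dosing, then given continuous 48 h exposure at 0.1, 1, 10 and 100 µM in triplicate wells. Cells were fixed with cold TCA (10% final, 60 min, 4 °C), stained with 0.4% SRB in 1% acetic acid for 20 min, eluted with 10 mM Tris base, and read at 540/690 nm. GI50 was taken from [(Ti−Tz)/(C−Tz)]×100 = 50; three determinations were averaged.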
# EKVX = test: Cytotoxicity against human EKVX cells after 48 hrs by SRB assay
# HOP-62 = test: Cytotoxicity against human HOP62 cells after 48 hrs by SRB assay; details: HOP-62, 48 h; method in brief: as §1
# HOP-92 = test: Cytotoxicity against human HOP92 cells after 48 hrs by SRB assay; details: HOP-92, 48 h
# NCI-H226 = test: Cytotoxicity against human NCI-H226 cells after 48 hrs by SRB assay; details: NCI-H226, 48 h
# LOX IMVI = test: Cytotoxicity against human LOXIMVI cells after 48 hrs by SRB assay
# Malme-3M = test: Cytotoxicity against human MALME-3M cells after 48 hrs by SRB assay
# M14 = test: Cytotoxicity against human M14 cells after 48 hrs by SRB assay; details: M14, 48 h
# SK-MEL-2 = test: Cytotoxicity against human SK-MEL-2 cells after 48 hrs by SRB assay; details: SK-MEL-2, 48 h
# SK-MEL-28 = test: Cytotoxicity against human SK-MEL-28 cells after 48 hrs by SRB assay; details: SK-MEL-28, 48 h
# SK-MEL-5 = test: Cytotoxicity against human SK-MEL-5 cells after 48 hrs by SRB assay; details: SK-MEL-5, 48 h
# UACC-257 = test: Cytotoxicity against human UACC257 cells after 48 hrs by SRB assay; details: UACC-257, 48 h
# UACC-62 = test: Cytotoxicity against human UACC62 cells after 48 hrs by SRB assay; details: UACC-62, 48 h
# NCI-H23 = test: Cytotoxicity against human NCI-H23 cells after 48 hrs by SRB assay; details: NCI-H23, 48 h
# NCI-H322M = test: Cytotoxicity against human NCI-H322M cells after 48 hrs by SRB assay
# NCI-H460 = test: Cytotoxicity against human NCI-H460 cells after 48 hrs by SRB assay; details: NCI-H460, 48 h
# NCI-H522 = test: Cytotoxicity against human NCI-H522 cells after 48 hrs by SRB assay; details: NCI-H522, 48 h
# COLO 205 = test: Cytotoxicity against human COLO205 cells after 48 hrs by SRB assay; details: COLO 205, 48 h; method in brief: as §1
# HCC 2998 = test: Cytotoxicity against human HCC2998 cells after 48 hrs by SRB assay; details: HCC 2998, 48 h
# HCT-116 = test: Cytotoxicity against human HCT116 cells after 48 hrs by SRB assay; details: HCT-116, 48 h
# HCT-15 = test: Cytotoxicity against human HCT15 cells after 48 hrs by SRB assay; details: HCT-15, 48 h
# HT-29 = test: Cytotoxicity against human HT-29 cells after 48 hrs by SRB assay; details: HT-29, 48 h
# KM12 = test: Cytotoxicity against human KM12 cells after 48 hrs by SRB assay; details: KM12, 48 h
# SW-620 = test: Cytotoxicity against human SW620 cells after 48 hrs by SRB assay; details: SW-620, 48 h
# SF-268 = test: Cytotoxicity against human SF268 cells after 48 hrs by SRB assay; details: SF-268, 48 h
# SF-295 = test: Cytotoxicity against human SF295 cells after 48 hrs by SRB assay; details: SF-295, 48 h
# SF-539 = test: Cytotoxicity against human SF539 cells after 48 hrs by SRB assay; details: SF-539, 48 h
# SNB-19 = test: Cytotoxicity against human SNB19 cells after 48 hrs by SRB assay; details: SNB-19, 48 h
# SNB-75 = test: Cytotoxicity against human SNB75 cells after 48 hrs by SRB assay; details: SNB-75, 48 h
# U-251 = test: Cytotoxicity against human U251 cells after 48 hrs by SRB assay; details: U-251, 48 h
# 786-0 = test: Cytotoxicity against human 786-0 cells after 48 hrs by SRB assay; details: 786-0, 48 h
# A498 = test: Cytotoxicity against human A498 cells after 48 hrs by SRB assay; details: A498, 48 h
# ACHN = test: Cytotoxicity against human ACHN cells after 48 hrs by SRB assay
# CAKI-1 = test: Cytotoxicity against human Caki1 cells after 48 hrs by SRB assay; details: CAKI-1, 48 h
# RXF 393 = test: Cytotoxicity against human […] cells after 48 hrs by SRB assay; details: RXF 393, 48 h
# SN12C = test: Cytotoxicity against human SN12C cells after 48 hrs by SRB assay
# TK-10 = test: Cytotoxicity against human TK10 cells after 48 hrs by SRB assay; details: TK-10, 48 h
# UO-31 = test: Cytotoxicity against human UO31 cells after 48 hrs by SRB assay; details: UO-31, 48 h
# PC-3 = test: Cytotoxicity against human PC3 cells after 48 hrs by SRB assay; details: PC-3, 48 h; method in brief: as §1
# DU-145 = test: Cytotoxicity against human DU145 cells after 48 hrs by SRB assay; details: DU-145, 48 h
# IGROV-1 = test: Cytotoxicity against human IGROV1 cells after 48 hrs by SRB assay; details: IGROV-1, 48 h
# OVCAR-3 = test: Cytotoxicity against human OVCAR-3 cells after 48 hrs by SRB assay; details: OVCAR-3, 48 h
# OVCAR-4 = test: Cytotoxicity against human OVCAR4 cells after 48 hrs by SRB assay; details: OVCAR-4, 48 h
# OVCAR-5 = test: Cytotoxicity against human OVCAR5 cells after 48 hrs by SRB assay; details: OVCAR-5, 48 h
# OVCAR-8 = test: Cytotoxicity against human OVCAR8 cells after 48 hrs by SRB assay; details: OVCAR-8, 48 h
# SK-OV-3 = test: Cytotoxicity against human SKOV3 cells after 48 hrs by SRB assay; details: SK-OV-3, 48 h
# MCF7 = test: Cytotoxicity against human MCF7 cells after 48 hrs by SRB assay; details: MCF7, 48 h; method in brief: as §1
# NCI/ADR-RES = test: Cytotoxicity against human NCI/ADR-RES cells after 48 hrs by SRB assay
# MDA-MB-231 = test: Cytotoxicity against human MDA-MB-231 cells after 48 hrs by SRB assay; details: MDA-MB-231, 48 h
# [1] = Cytotoxicity against human Hs 578T cells after 48 hrs by SRB assay
# MDA-MB-435 = test: Cytotoxicity against human MDA-MB-435 cells after 48 hrs by SRB assay; details: MDA-MB-435, 48 h
# BT-549 = test: Cytotoxicity against human BT549 cells after 48 hrs by SRB assay; details: BT-549, 48 h
# T47D = test: Cytotoxicity against human T47D cells after 48 hrs by SRB assay
# MDA-MB-468 = test: Cytotoxicity against human MDA-MB-468 cells after 48 hrs by SRB assay; details: MDA-MB-468, 48 h
compound,measurement,setting,value
COc1cc(/C=C/C(=O)N2CCN(C(=O)c3cc(OC)c(OC)c(OC)c3)CC2)ccc1OCCCOc1cc2c(cc1OC)C(=O)N1CCC[C@H]1C=N2,GI50,CCRF-CEM,80 nM
same,GI50,HL-60(TB),180 nM
same,GI50,K562,690 nM
same,GI50,MOLT-4,230 nM
same,GI50,SR,280 nM
same,GI50,A549,1890 nM
same,GI50,EKVX,720 nM
same,GI50,HOP-62,230 nM
same,GI50,HOP-92,490 nM
same,GI50,NCI-H226,310 nM
same,GI50,LOX IMVI,240 nM
same,GI50,Malme-3M,170 nM
same,GI50,M14,320 nM
same,GI50,SK-MEL-2,260 nM
same,GI50,SK-MEL-28,200 nM
same,GI50,SK-MEL-5,190 nM
same,GI50,UACC-257,350 nM
same,GI50,UACC-62,160 nM
same,GI50,NCI-H23,260 nM
same,GI50,NCI-H322M,340 nM
same,GI50,NCI-H460,240 nM
same,GI50,NCI-H522,60 nM
same,GI50,COLO 205,190 nM
same,GI50,HCC 2998,240 nM
same,GI50,HCT-116,170 nM
same,GI50,HCT-15,2980 nM
same,GI50,HT-29,260 nM
same,GI50,KM12,210 nM
same,GI50,SW-620,170 nM
same,GI50,SF-268,240 nM
same,GI50,SF-295,310 nM
same,GI50,SF-539,240 nM
same,GI50,SNB-19,380 nM
same,GI50,SNB-75,210 nM
same,GI50,U-251,180 nM
same,GI50,786-0,270 nM
same,GI50,A498,190 nM
same,GI50,ACHN,2540 nM
same,GI50,CAKI-1,2110 nM
same,GI50,RXF 393,540 nM
same,GI50,SN12C,270 nM
same,GI50,TK-10,290 nM
same,GI50,UO-31,2590 nM
same,GI50,PC-3,730 nM
same,GI50,DU-145,330 nM
same,GI50,IGROV-1,240 nM
same,GI50,OVCAR-3,210 nM
same,GI50,OVCAR-4,1070 nM
same,GI50,OVCAR-5,290 nM
same,GI50,OVCAR-8,450 nM
same,GI50,SK-OV-3,610 nM
same,GI50,MCF7,80 nM
same,GI50,NCI/ADR-RES,8910 nM
same,GI50,MDA-MB-231,230 nM
same,GI50,[1],230 nM
same,GI50,MDA-MB-435,180 nM
same,GI50,BT-549,150 nM
same,GI50,T47D,230 nM
same,GI50,MDA-MB-468,70 nM
